How the values were obtained:
[1] = target: Cytochrome P450 2D6 (Homo sapiens, UniProt P10635); assay: Inhibition of CYP2D6 in human liver microsomes by LC-MS/MS analysis; format: ADME, Microsome
How it was run: (§1)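 Human liver microsomes incubated with isoform-specific substrates and compound, typically 0.1–25 μM. Metabolite formation read by LC-MS/MS, […]. IC50 calculated from the decrease in metabolite formation relative to vehicle control.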

[2] = target: Cytochrome P450 3A4 (Homo sapiens, UniProt P08684); assay: Inhibition of CYP3A4 in human liver microsomes by LC-MS/MS analysis; format: ADME, Microsome; how it was run: as §1
Cytochrome P450 3A4, sequence (P08684 whole entry): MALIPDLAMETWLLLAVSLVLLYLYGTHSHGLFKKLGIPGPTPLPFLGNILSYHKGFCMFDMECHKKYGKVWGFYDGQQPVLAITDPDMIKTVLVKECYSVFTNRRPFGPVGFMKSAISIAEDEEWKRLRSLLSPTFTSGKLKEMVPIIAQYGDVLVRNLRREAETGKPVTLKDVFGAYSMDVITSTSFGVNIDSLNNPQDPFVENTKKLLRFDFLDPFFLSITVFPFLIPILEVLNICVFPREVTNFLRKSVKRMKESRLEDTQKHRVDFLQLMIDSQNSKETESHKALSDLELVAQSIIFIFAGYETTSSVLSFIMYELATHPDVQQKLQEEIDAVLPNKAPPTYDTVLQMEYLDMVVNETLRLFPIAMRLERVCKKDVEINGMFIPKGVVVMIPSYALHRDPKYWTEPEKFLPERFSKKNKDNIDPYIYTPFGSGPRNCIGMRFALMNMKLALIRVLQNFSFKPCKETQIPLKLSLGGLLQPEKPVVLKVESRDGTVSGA

[3] = test system: Brain; assay: Drug level in mouse brain at 30 mg/kg, po; format: ADME, organism-based; design: dose 30 mg/kg, route oral; conditions: in vivo
How it was run: (§2)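 Male mice dosed orally at 3, 10 or 30 mg/kg in 5% transcutol/saline, 60 min before the tail suspension test. Terminal whole brain (ng/g) and plasma (ng/mL) samples taken from the test animals. Brain/plasma ratio derived from these levels.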

[4] = test system: Mus musculus; assay: Antidepressant activity in mouse assessed as reduction of immobility time at 10 mg/kg, po after 60 mins by tail suspension test relative to control; format: functional; design: scale not given: the % may be the effect or the level left
How it was run: (§3)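 Mouse tail suspension test, male mice (10–12 per group, blind). Single oral dose in 5% transcutol in saline, 60 min pretreatment. Immobility recorded automatically for 5 min. Compared with vehicle group. Desipramine 100 mg/kg PO used as reference. One-way ANOVA with Dunnett's post test, p < 0.05.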

[5] = target: T1, CYP1A (Homo sapiens, UniProt P04798+P05177); assay: Inhibition of CYP1A in human liver microsomes by LC-MS/MS analysis; format: ADME, Microsome; how it was run: as §1
T1 sequence (P04798 whole entry): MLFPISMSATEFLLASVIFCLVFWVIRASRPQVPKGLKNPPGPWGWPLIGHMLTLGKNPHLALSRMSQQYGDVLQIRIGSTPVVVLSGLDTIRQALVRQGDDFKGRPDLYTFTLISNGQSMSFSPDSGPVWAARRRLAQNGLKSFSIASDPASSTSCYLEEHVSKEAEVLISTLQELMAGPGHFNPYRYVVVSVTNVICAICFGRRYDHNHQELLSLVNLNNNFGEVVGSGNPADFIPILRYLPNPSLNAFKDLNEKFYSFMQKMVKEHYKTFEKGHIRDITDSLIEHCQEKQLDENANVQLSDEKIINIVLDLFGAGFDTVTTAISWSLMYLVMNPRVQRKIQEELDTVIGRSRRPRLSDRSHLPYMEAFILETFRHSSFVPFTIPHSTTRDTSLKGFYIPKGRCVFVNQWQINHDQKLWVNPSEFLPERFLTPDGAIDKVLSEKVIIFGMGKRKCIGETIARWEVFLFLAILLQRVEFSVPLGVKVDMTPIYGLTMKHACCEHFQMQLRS
T1 sequence (P05177 whole entry): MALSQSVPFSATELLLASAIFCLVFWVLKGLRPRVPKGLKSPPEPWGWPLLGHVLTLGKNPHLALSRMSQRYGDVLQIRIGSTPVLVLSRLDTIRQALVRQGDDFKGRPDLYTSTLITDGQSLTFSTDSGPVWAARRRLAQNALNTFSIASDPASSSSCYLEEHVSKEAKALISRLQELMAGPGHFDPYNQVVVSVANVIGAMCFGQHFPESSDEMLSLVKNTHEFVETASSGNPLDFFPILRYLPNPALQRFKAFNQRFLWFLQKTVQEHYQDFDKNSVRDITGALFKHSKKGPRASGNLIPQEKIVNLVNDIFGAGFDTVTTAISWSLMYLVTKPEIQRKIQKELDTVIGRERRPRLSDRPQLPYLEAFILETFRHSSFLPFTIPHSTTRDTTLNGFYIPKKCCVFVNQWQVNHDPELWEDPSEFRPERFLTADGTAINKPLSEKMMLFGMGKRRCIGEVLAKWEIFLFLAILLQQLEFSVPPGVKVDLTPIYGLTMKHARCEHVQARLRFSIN

[6] = target: Voltage-gated inwardly rectifying potassium channel KCNH2 (Homo sapiens, UniProt Q12809); assay: Inhibition of human ERG expressed in CHO cells by high throughput single cell planar patch clamp method; format: cell-based
Voltage-gated inwardly rectifying potassium channel KCNH2, sequence (Q12809 whole entry): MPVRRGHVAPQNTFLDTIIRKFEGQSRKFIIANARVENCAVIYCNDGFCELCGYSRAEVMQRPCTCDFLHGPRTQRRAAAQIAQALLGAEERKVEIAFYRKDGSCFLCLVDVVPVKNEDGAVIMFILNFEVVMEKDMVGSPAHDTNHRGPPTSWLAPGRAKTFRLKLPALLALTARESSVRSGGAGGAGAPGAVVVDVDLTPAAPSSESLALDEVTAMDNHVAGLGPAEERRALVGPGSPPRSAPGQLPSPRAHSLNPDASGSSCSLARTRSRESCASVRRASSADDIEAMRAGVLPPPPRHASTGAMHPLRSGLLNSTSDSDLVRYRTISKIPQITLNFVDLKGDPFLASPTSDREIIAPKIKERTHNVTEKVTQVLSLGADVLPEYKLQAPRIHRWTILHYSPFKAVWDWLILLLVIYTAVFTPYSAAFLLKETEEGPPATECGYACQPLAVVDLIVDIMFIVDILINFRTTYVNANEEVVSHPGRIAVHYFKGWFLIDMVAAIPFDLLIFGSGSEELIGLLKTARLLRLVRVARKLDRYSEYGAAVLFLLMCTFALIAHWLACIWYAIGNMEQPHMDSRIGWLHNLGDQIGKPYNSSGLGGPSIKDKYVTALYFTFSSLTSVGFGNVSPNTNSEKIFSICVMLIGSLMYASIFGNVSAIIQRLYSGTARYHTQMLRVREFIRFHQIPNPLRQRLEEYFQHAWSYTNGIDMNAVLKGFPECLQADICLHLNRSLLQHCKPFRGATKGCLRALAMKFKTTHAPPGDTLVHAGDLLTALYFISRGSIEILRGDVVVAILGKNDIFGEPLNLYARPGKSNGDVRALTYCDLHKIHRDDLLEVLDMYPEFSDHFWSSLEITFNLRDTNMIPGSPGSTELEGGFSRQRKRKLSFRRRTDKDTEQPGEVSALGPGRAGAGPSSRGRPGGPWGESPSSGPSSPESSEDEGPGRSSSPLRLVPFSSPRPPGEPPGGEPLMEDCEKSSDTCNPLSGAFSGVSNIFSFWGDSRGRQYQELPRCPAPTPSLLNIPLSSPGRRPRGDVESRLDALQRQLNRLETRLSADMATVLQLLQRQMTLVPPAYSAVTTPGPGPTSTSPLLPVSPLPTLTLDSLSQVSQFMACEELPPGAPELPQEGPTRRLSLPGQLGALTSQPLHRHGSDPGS

[7] = target: Sodium-dependent noradrenaline transporter (Homo sapiens, UniProt P23975); assay: Inhibition of norepinephrine reuptake at NET expressed in MDCK cells; format: cell-based
Sodium-dependent noradrenaline transporter, sequence (P23975 whole entry): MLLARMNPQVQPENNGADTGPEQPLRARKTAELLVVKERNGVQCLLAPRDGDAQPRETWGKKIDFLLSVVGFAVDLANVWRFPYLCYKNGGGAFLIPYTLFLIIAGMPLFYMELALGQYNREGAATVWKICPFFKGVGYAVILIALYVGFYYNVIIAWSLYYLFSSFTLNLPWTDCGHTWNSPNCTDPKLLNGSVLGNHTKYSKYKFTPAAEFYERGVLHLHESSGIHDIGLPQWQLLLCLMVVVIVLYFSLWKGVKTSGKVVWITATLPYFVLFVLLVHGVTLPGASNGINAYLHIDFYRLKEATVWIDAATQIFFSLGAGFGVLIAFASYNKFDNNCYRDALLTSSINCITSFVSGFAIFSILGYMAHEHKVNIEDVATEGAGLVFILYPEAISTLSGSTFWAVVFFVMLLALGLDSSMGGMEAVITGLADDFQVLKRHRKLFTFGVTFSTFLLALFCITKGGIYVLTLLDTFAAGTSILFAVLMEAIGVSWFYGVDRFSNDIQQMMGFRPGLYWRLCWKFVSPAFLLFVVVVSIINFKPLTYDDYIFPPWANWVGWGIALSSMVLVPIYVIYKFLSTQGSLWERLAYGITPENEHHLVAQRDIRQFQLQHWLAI

[8] = test system: Mus musculus; assay: Antidepressant activity in po dosed mouse assessed as reduction of immobility time after 60 mins by tail suspension test; format: functional, organism-based; how it was run: as §3
[9] = test system: Plasma; assay: Plasma concentration in mouse at 3 mg/kg, po; format: ADME, organism-based; design: dose 3 mg/kg, route oral; conditions: in vivo; how it was run: as §2
[10] = Half life in human liver microsomes at 3 uM by LC-MS/MS analysis; format: ADME, Microsome
How it was run: (§4)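 Human or mouse liver microsomes (0.5 mg/mL) incubated with 3 μM compound at 37 °C. Reaction started with NADPH and stopped with methanol containing internal standard. Loss of compound followed over 45 min by LC-MS/MS. Peak area ratio to internal standard plotted against time and the slope of the line taken.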

[11] = test system: Plasma; assay: Plasma concentration in mouse assessed as (3aR,6aS)-3a-(3,4-dichlorophenyl)octahydrocyclopenta[c]pyrrole level at 30 mg/kg, po; format: ADME, organism-based; design: dose 30 mg/kg, route oral; conditions: in vivo; how it was run: as §2
[12] = target: Sodium-dependent serotonin transporter (Homo sapiens, UniProt P31645); assay: Inhibition of serotonin reuptake at SERT expressed in HEK293 cells; format: cell-based
Sodium-dependent serotonin transporter, sequence (P31645 whole entry): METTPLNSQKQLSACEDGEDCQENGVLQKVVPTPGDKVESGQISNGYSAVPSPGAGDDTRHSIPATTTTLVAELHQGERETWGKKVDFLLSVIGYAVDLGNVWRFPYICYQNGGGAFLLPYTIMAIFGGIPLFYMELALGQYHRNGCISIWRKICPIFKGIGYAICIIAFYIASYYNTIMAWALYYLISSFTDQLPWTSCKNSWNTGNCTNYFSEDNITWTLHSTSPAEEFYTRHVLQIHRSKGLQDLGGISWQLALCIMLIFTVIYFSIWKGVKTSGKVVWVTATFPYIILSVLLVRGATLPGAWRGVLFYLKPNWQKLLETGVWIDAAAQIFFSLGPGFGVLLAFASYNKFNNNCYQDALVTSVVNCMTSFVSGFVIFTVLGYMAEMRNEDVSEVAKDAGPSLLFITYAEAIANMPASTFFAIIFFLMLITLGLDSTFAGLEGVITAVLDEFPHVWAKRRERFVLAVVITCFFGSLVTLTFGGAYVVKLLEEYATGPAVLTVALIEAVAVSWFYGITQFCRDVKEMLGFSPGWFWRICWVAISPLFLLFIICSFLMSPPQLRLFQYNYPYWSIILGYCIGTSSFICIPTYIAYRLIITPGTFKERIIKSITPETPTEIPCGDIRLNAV

[13] = test system: Plasma; assay: Plasma concentration in mouse assessed as (3aR,6aS)-3a-(3,4-dichlorophenyl)octahydrocyclopenta[c]pyrrole level at 3 mg/kg, po; format: ADME, organism-based; design: dose 3 mg/kg, route oral; conditions: in vivo; how it was run: as §2
[14] = target: Cytochrome P450 2C19 (Homo sapiens, UniProt P33261); assay: Inhibition of CYP2C19 in human liver microsomes by LC-MS/MS analysis; format: ADME, Microsome; how it was run: as §1
Cytochrome P450 2C19, sequence (P33261 whole entry): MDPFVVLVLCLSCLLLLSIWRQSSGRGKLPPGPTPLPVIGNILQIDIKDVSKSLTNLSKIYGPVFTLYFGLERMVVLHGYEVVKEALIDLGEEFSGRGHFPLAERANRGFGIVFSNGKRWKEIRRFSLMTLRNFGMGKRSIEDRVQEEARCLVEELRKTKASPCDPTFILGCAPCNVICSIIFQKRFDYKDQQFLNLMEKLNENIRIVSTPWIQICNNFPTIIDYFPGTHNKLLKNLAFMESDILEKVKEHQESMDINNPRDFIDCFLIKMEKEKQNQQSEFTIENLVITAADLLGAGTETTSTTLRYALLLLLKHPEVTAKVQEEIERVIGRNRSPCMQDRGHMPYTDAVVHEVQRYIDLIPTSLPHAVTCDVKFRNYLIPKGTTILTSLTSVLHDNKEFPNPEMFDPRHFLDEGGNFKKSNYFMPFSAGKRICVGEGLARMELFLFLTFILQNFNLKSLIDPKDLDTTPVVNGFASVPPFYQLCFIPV

[15] = test system: Plasma; assay: Plasma concentration in mouse assessed as (3aR,6aS)-3a-(3,4-dichlorophenyl)octahydrocyclopenta[c]pyrrole level at 10 mg/kg, po; format: ADME, organism-based; design: dose 10 mg/kg, route oral; conditions: in vivo; how it was run: as §2
[16] = Ratio of drug level in brain to plasma in po dosed mouse; format: ADME, organism-based; conditions: brain and plasma, read-out: BPR; how it was run: as §2
[17] = test system: Mus musculus; assay: Toxicity in mouse assessed as increase of spontaneous locomotor activity at 30 mg/kg, po measured for 5 mins; format: organism-based; design: dose 30 mg/kg, route oral; conditions: in vivo
[18] = target: Cytochrome P450 2C9 (Homo sapiens, UniProt P11712); assay: Inhibition of CYP2C9 in human liver microsomes by LC-MS/MS analysis; format: ADME, Microsome; how it was run: as §1
Cytochrome P450 2C9, sequence (P11712 whole entry): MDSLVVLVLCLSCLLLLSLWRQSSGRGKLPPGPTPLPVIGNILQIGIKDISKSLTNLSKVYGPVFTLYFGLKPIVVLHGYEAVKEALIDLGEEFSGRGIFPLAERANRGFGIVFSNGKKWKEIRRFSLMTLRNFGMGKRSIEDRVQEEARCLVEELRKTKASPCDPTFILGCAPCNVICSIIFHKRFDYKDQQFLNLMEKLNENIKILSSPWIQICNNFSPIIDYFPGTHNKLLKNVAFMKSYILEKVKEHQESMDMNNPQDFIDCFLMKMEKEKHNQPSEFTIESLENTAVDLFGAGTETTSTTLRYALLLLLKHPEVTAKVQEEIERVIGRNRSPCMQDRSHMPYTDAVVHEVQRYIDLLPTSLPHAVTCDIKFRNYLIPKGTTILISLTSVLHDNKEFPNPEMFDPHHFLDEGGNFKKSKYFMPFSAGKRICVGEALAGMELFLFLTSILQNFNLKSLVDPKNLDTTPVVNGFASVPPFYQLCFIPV

[19] = test system: Brain; assay: Drug level in mouse brain assessed as (3aR,6aS)-3a-(3,4-dichlorophenyl)octahydrocyclopenta[c]pyrrole level at 10 mg/kg, po; format: ADME, organism-based; design: dose 10 mg/kg, route oral; conditions: in vivo; how it was run: as §2
[20] = test system: Plasma; assay: Plasma concentration in mouse at 10 mg/kg, po; format: ADME, organism-based; design: dose 10 mg/kg, route oral; conditions: in vivo; how it was run: as §2
[21] = test system: Mus musculus; assay: Antidepressant activity in mouse assessed as reduction of immobility time at 100 mg/kg, po after 60 mins by tail suspension test relative to control; format: functional; design: scale not given: the % may be the effect or the level left; how it was run: as §3
[22] = Half life in mouse liver microsomes at 3 uM by LC-MS/MS analysis; format: ADME, Microsome; how it was run: as §4
[23] = test system: Mus musculus; assay: Antidepressant activity in mouse assessed as reduction of immobility time at 30 mg/kg, po after 60 mins by tail suspension test relative to control; format: functional; design: scale not given: the % may be the effect or the level left; how it was run: as §3
[24] = test system: Plasma; assay: Plasma concentration in mouse at 30 mg/kg, po; format: ADME, organism-based; design: dose 30 mg/kg, route oral; conditions: in vivo; how it was run: as §2
[25] = test system: Brain; assay: Drug level in mouse brain at 3 mg/kg, po; format: ADME, organism-based; design: dose 3 mg/kg, route oral; conditions: in vivo; how it was run: as §2
[26] = test system: Brain; assay: Drug level in mouse brain assessed as (3aR,6aS)-3a-(3,4-dichlorophenyl)octahydrocyclopenta[c]pyrrole level at 3 mg/kg, po; format: ADME, organism-based; design: dose 3 mg/kg, route oral; conditions: in vivo; how it was run: as §2
[27] = test system: Brain; assay: Drug level in mouse brain assessed as (3aR,6aS)-3a-(3,4-dichlorophenyl)octahydrocyclopenta[c]pyrrole level at 30 mg/kg, po; format: ADME, organism-based; design: dose 30 mg/kg, route oral; conditions: in vivo; how it was run: as §2
[28] = target: Sodium-dependent dopamine transporter (Homo sapiens, UniProt Q01959); assay: Inhibition of dopamine reuptake at DAT expressed in CHO-K1 cells; format: cell-based
Sodium-dependent dopamine transporter, sequence (Q01959 whole entry): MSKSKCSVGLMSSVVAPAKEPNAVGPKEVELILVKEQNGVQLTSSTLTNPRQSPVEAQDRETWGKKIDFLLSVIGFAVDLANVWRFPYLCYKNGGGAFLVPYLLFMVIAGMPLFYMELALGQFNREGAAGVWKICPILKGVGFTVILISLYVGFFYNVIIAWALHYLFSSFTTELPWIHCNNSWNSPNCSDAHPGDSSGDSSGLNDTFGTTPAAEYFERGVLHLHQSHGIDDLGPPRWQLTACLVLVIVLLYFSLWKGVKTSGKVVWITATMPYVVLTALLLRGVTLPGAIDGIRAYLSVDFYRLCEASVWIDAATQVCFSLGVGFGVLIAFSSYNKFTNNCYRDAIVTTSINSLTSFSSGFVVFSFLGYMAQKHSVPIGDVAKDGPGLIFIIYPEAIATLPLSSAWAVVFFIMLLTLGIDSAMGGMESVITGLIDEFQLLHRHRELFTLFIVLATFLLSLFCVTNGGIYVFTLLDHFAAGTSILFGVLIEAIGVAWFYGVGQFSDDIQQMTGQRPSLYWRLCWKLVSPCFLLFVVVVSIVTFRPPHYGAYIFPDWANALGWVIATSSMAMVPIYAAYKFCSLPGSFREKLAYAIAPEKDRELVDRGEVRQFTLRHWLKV

[29] = test system: Brain; assay: Drug level in mouse brain at 10 mg/kg, po; format: ADME, organism-based; design: dose 10 mg/kg, route oral; conditions: in vivo; how it was run: as §2
[30] = test system: Mus musculus; assay: Toxicity in mouse assessed as increase of spontaneous locomotor activity at 10 to 30 mg/kg, po measured for 5 mins; format: organism-based; design: dose 10-30 mg/kg, route oral; conditions: in vivo
[31] = Ratio of drug level in brain to plasma in mouse at 30 mg/kg, po; format: ADME, organism-based; design: dose 30 mg/kg, route oral; conditions: brain and plasma, read-out: BPR; how it was run: as §2
[32] = Plasma protein binding in mouse; format: ADME, cell-free; conditions: read-out: PPB (converted)
How it was run: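 Protein binding measured with mouse plasma protein.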

Cytochrome P450 2D6, sequence (P10635 whole entry, canonical isoform): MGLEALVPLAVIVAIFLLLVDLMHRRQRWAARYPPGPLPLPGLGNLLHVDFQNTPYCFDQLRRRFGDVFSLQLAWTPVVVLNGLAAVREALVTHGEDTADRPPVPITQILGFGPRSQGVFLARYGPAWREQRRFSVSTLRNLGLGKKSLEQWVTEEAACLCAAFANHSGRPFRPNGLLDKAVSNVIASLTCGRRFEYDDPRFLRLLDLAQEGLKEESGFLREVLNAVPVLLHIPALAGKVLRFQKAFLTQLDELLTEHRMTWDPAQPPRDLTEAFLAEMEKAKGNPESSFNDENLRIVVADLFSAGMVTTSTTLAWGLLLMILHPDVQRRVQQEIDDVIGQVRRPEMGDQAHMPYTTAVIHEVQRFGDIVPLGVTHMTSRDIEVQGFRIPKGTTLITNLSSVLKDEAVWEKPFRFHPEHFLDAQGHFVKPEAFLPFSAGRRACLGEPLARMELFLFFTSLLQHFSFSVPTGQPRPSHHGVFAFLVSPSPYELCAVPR

## CN1C[C@H]2CCCC[C@@]2(c2ccc(Cl)c(Cl)c2)C1 (single isomer, unassigned)
[1]
  IC50: 1.1 µM
[2]
  IC50: 6.5 µM
[3]
  Drug uptake: 4203 ng/g
[4]
  Activity: 13%
[5]
  IC50: > 25 µM
[6]
  IC50: 4.14 µM
[7]
  IC50: 0.0562 µM
[8]
  Activity: Dose-dependent effect
[9]
  Cp: 0.014 µg/mL
[10]
  half-life at 3 µM: 2.08 h
[11]
  Cp: 1.228 µg/mL
[12]
  IC50: 0.00977 µM
[13]
  Cp: 0.114 µg/mL
[14]
  IC50: 11.9 µM
[15]
  Cp: 0.417 µg/mL
[16]
  Kp: 5
[17]
  Activity: Non-toxic
[18]
  IC50: > 25 µM
[19]
  Drug uptake: 1878 ng/g
[20]
  Cp: 0.05 µg/mL
[21]
  Activity: 28%
[22]
  half-life at 3 µM: 0.75 h
[23]
  Activity: 16%
[24]
  Cp: 0.181 µg/mL
[25]
  Drug uptake: 294 ng/g
[26]
  Drug uptake: 440 ng/g
[27]
  Drug uptake: 6193 ng/g
[28]
  IC50: 0.055 µM
[29]
  Drug uptake: 1054 ng/g

## Clc1ccc([C@@]23CCC[C@@H]2CNC3)cc1Cl
[8]
  Activity: Dose-dependent effect

## Cl.Clc1ccc([C@@]23CCC[C@@H]2CNC3)cc1Cl
[3]
  Drug uptake: 14050 ng/g
[4]
  Activity: 29%
[30]
  Activity: Non-toxic
[9]
  Cp: 0.069 µg/mL
[31]
  Kp: 30
[20]
  Cp: 0.214 µg/mL
[32]
  fraction unbound: 0.04
[21]
  Activity: 25%
[23]
  Activity: 42%
[24]
  Cp: 0.569 µg/mL
[25]
  Drug uptake: 1747 ng/g
[29]
  Drug uptake: 5950 ng/g
